# Assay results gathered from unrelated publications.
# Action: inhibitor
# rep main protease: Replicase polyprotein 1ab, main protease (rep, Severe acute respiratory syndrome coronavirus 2, UniProt P0DTD1)
# rep papain-like protease: Replicase polyprotein 1ab, papain-like protease (rep, Severe acute respiratory syndrome coronavirus 2, UniProt P0DTD1)
Compound,target,assay,system,conditions,inhibition
c1cc(CN2CCCNCCNCCCNCC2)ccc1CN1CCCNCCNCCCNCC1,rep main protease,enzyme activity in cells,HEK-293T,20 µM,-0.49%
O=C(O)[C@H]1O[C@@H](Oc2cc3oc(-c4ccc(O)cc4)cc(=O)c3c(O)c2O)[C@H](O)[C@@H](O)[C@@H]1O,rep main protease,enzyme activity,,10 µM,18.9%
CCc1ccc(C2C(c3ccccc3)=C(O)C(=O)N2c2ccc(Cl)cc2)cc1 (stereo not drawn),rep main protease,enzyme activity,,20 µM,16.8%
Cc1cc(NC(=O)c2cc3c(=O)n4cccc(C)c4nc3n2C)ccc1Br,rep main protease,enzyme activity,,10 µM,30%
O=C1NCc2c1cccc2C(=O)N[C@H](CNC(=O)c1ccnc2[nH]ncc12)c1ccccc1,rep main protease,enzyme activity,,5 µM,10%
O=C(O)[C@H]1O[C@@H](Oc2cc3oc(-c4ccccc4)cc(=O)c3c(O)c2O)[C@H](O)[C@@H](O)[C@@H]1O,rep main protease,enzyme activity,,10 µM,68.9%
CC(C)C[C@H](NC(=O)OCc1ccccc1)C(=O)N(C)N(C#N)CCC(N)=O,rep main protease,"enzyme activity, fluorescence",,"50 µM, pH 7.2",100%
O=C1C=CC(=O)c2ccccc21,rep main protease,enzyme activity,,1 µM,90.5%
Clc1nc2ccccc2cc1/C=N\c1ccc(Br)nc1,rep papain-like protease,enzyme activity,,100 µM,6.2%
CC1(C)C=Cc2c(ccc3c2OC[C@@H](c2ccc(O)cc2O)C3)O1,rep main protease,enzyme activity,,8 µM,17.4%
C[C@@H]1O[C@@H](OC[C@H]2O[C@@H](OCCc3ccc(O)c(O)c3)[C@H](OC(=O)/C=C/c3ccc(O)c(O)c3)[C@@H](O)[C@@H]2O)[C@H](O)[C@H](O)[C@H]1O,rep main protease,enzyme activity,,10 µM,61.7%
COCOc1cc(C)cc2c1C(=O)C=CC2=O,rep main protease,enzyme activity,,0.1 µM,3%
CCc1ccc(NC(=O)c2cc3c(=O)n4ccccc4nc3n2C)cc1,rep main protease,enzyme activity,,10 µM,28%
Cc1c(-c2cnccn2)ssc1=S,rep main protease,enzyme activity,,20 µM,97.6%
Cc1cccn2c(=O)c3cc(C(=O)Nc4ccc(N(C)C)cc4)n(C)c3nc12,rep main protease,enzyme activity,,1 µM,3.5%
CCOC(=O)c1ccc(OC(=O)CCCCCNC(=N)N)cc1,rep main protease,enzyme activity,,10 µM,3%
C[C@]1(C(=O)NC[C@H](NC(=O)c2cncc3[nH]ccc23)c2ccc3ccccc3c2)CCNC1=O,rep main protease,enzyme activity,,5 µM,13.7%
O=C(O)c1cc(N(Cc2ccccc2O)Cc2cc(O)ccc2O)ccc1O,rep main protease,enzyme activity,,20 µM,-1.57%
Oc1ccc([C@H]2COc3cc(O)ccc3C2)cc1,rep main protease,enzyme activity,,50 µM,18.5%
O=c1cc(-c2ccccc2)oc2cc(O)c(O)c(O)c12,rep main protease,enzyme activity,,100 µM,99.4%
Cc1ccc2nc(Cl)c(C=Nc3cc(Br)ccn3)cc2c1,rep papain-like protease,enzyme activity,,100 µM,23.9%
CC(C(=O)NC[C@H](NC(=O)c1[nH]nc2nc[nH]c(=O)c12)c1ccc2ccccc2c1)=C1CCC1,rep main protease,enzyme activity,,5 µM,15.1%
CC1(C)CC(Nc2ccc(Nc3ccccc3)cc2)CC(C)(C)N1,rep main protease,enzyme activity,,20 µM,27.8%
O=c1c(O)c(-c2ccc(O)cc2)oc2cc(O)cc(O)c12,rep main protease,enzyme activity,,20 µM,12%
C/C=C1\C(OC2OC(CO)C(O)C(O)C2O)OC=C(C(=O)OC)C1CC(=O)OCCc1ccc(O)c(O)c1 (stereo not drawn),rep main protease,enzyme activity,,20 µM,93.8%
COc1cc(O)c2c(c1)OC/C(=C\c1ccc(O)cc1)C2=O,rep main protease,enzyme activity,,20 µM,16.7%
COc1c(O)cc(O)c2c(=O)cc(-c3ccccc3)oc12,rep main protease,enzyme activity,,100 µM,3.6%
CCOC(=O)COc1cc(C)cc2c1C(=O)C=CC2=O,rep main protease,enzyme activity,,10 µM,97.5%
O=c1oc2c(O)c(O)cc3c(=O)oc4c(O)c(O)cc1c4c23,rep main protease,"enzyme activity, FRET",,"10 µM, 10 min",> 50%
O=C(Oc1cc(Cl)cc([N+](=O)[O-])c1)c1cccc2[nH]ccc12,rep main protease,"enzyme activity, fluorescence",,"10 µM, pH 7.2",1%
COc1cccc2c1C(=O)C(C(C)=O)=CC2=O,rep main protease,enzyme activity,,1 µM,94.3%
COc1ccc2nc(Cl)c(/C=N/c3ccc(-c4nc5ccccc5[nH]4)cc3)cc2c1,rep papain-like protease,enzyme activity,,100 µM,13.5%
O=c1c(O)c(-c2cc(O)c(O)c(O)c2)oc2cc(O)ccc12,rep main protease,enzyme activity,,10 µM,62.5%
O=C(O)Cc1ccc(O)c([N+](=O)[O-])c1,rep main protease,"enzyme activity, FRET",,"10 µM, 10 min",< 25%
C=C1C(=O)OC2C1C(O)CC1(C)C(O)CCC(C=O)C21 (stereo not drawn),rep main protease,enzyme activity,,20 µM,-62%
Cc1ccc(NC(=O)c2cc3c(=O)n4cccc(C)c4nc3n2C)cc1Cl,rep main protease,enzyme activity,,10 µM,16%
O=C(Oc1cncc(Cl)c1)c1cc2cc(Cl)ccc2[nH]1,rep main protease,"enzyme activity, fluorescence",,"10 µM, pH 7.2",100%
CCC(=O)Oc1cccc2c1C(=O)C=CC2=O,rep main protease,enzyme activity,,10 µM,102%
COc1cc(C[C@@H](C)[C@@H](C)Cc2cc(O)c(OC)c(OC)c2)cc(O)c1OC,rep main protease,"enzyme activity, FRET",,8 µM,58%
Cn1c(=O)n(C)c2cc(CNc3ccc4c(c3)OCO4)ccc21,rep main protease,enzyme activity,,20 µM,22.3%
O=C1C=CC(=O)c2c(O)cccc21,rep main protease,enzyme activity,,10 µM,102%
Cn1c(C(=O)Nc2ccc(Cl)cc2)cc2c(=O)n3ccccc3nc21,rep main protease,enzyme activity,,1 µM,7.4%
